# Assay results of several laboratories.
# Protocols differ between the studies behind these lines.
# Effect on: enzyme activity
# Action: inhibitor
# FGFR1: Fibroblast growth factor receptor 1 (FGFR1, Homo sapiens, UniProt P11362)
SMILES,target,method,tested at,remaining activity
CCCOc1ccc(OC)c(F)c1C(=O)c1ccc(C(=O)N[C@@H]2CNC[C@H]2NC(=O)c2ccc3[nH]ncc3c2)cc1,FGFR1,,10 µM,28%
Cc1cnc(NC2CCOCC2)nc1-n1cnc(C(=O)NC(CN)c2cc(F)cc(Cl)c2)c1 (stereo not drawn),"Fibroblast growth factor receptor 1 (FGFR1, Homo sapiens, UniProt P11362, V561M)",radiometric,1 µM,104%
Cc1[nH]c(/C=C2\C(=O)Nc3ccc(F)cc32)c(C)c1C(=O)N[C@H]1CCN(C(=O)N(C)C)C1,FGFR1,,1 µM,90%
O=C(Nc1cnn(-c2csc(C(=O)NC3COC3)c2)c1)Nc1ccccc1Cl,FGFR1,,5 µM,95.9%
CC(C)(C)c1nc2c(s1)c1nc(N)ncc1c1ccc(NS(=O)(=O)c3c(F)cccc3F)c(F)c12,FGFR1,radiometric,1 µM,90%
Oc1cccc(-c2nc(N3CCOCC3)c3oc4ncccc4c3n2)c1,FGFR1,,10 µM,118%
Nc1nc(Nc2ccccc2)sc1C(=O)c1c(F)cccc1F,FGFR1,,10 µM,64%
COc1cc(Nc2cnc(C#N)c(O[C@H](C)CN(C)C)n2)ncc1-c1cnn(C)c1,FGFR1,radiometric,1 µM,107%
CCN(CC)c1ccc(C2=NNC(=O)CC2C)cc1[N+](=O)[O-] (stereo not drawn),FGFR1,,10 µM,90%
CCN(CC)CCNC(=O)c1c(C)[nH]c(/C=C2\C(=O)Nc3ccc(F)cc32)c1C,FGFR1,,1 µM,22%
O=C(Nc1cnn(-c2csc(C(=O)NC3COC3)c2)c1)Nc1c(F)cccc1Cl,FGFR1,,5 µM,91.4%
CC(C)(C)C(=O)c1sc(NC2CCCCC2)nc1N,FGFR1,,10 µM,87%
